From ChEMBL document CHEMBL1124387, “Cardiotonic agents. 9. Synthesis and biological evaluation of a series of (E)-4,5-dihydro-6-[2-[4-(1H-imidazol-1-yl)phenyl]ethenyl]-3 (2H)-pyridazinones: a novel class of compounds with positive inotropic, antithrombotic, and vasodilatory activities for the treatment of congestive heart failure” (J Med Chem, 1989)
Several values for one entry are separate records, joined by “and”; a condition that tells them apart may be missing. Identical values can stand only once.

What was measured:
Canis familiaris [1] = test: Hemodynamic activity in anesthetized dog as percent change in blood pressure from baseline (123 mmHg) at 0.001 mg/kg administered intravenously; assay type: functional, Canis lupus familiaris; details: route intravenous
In short: (§1)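 Acutely instrumented anesthetized dogs (n = 6), 30-min control period. Compound in 0.9% saline, or dilute HCl diluted with saline, at 0.1 mL/kg iv over 1 min. At least four ascending half-log doses, 10 min apart, one compound per animal. Recorded: LV dP/dtmax, heart rate, aortic pressure and forelimb resistance. Values are maximum response from control average ± SEM.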

Canis familiaris [2] = test: Cardiovascular activity in presence of beta-adrenoceptor blockade in dogs as percent change in left ventricular myocardial contractility from base line (2327 mmHg/s) at 0.01 mg/kg dose before nadolol administration
Canis familiaris [3] = test: Weight of thrombus after 60 min of 3 ug/kg/min; assay type: functional, Canis lupus familiaris
In short: (§2)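 Anesthetized adult dogs were given sodium pentobarbital (32 mg/kg iv), intubated and artificially respired, then allowed 30 min to stabilize after surgery. Circumflex coronary thrombosis was induced by delivering 50 μA through an intraluminal silver-coated copper electrode, which denuded the endothelium. Continuous drug or saline infusion began 15 min before current onset and ran throughout, with one treatment per animal. After 60 min of stimulation the thrombus was dissected and weighed.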

Canis familiaris [4] = test: (§3) Decrease in thrombus weight in anesthetized dog coronary artery; assay type: functional, Canis lupus familiaris
In short: (§4)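 Pentobarbital-anesthetized (32 mg/kg iv), ventilated dogs, allowed 30 min to stabilize. Continuous infusion of compound (1.0, 3.0 or 10.0 μg/kg/min) or saline began 15 min before 50 μA current was applied to an intraluminal electrode in the circumflex coronary artery. After 60 min of stimulation the animals were euthanized and the thrombus dissected and weighed. One treatment per animal.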

Phosphodiesterase 3 = Phosphodiesterase 3 (Homo sapiens, UniProt Q14432+Q13370); test: Inhibition of phosphodiesterase 3 from human platelets at 1*10e-7-1*10e-4 M
In short: (§5)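 Fraction III cAMP-PDE from guinea pig heart or human platelets. Substrate [3H]cyclic AMP 1.0 μM at 30°C, with hydrolysis held to ≤10-20% and kept linear over 30 min. Compounds in DMSO, 2.5% final.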

Canis familiaris [5] = test: Hemodynamic activity in anesthetized dog as percent change in left ventricular myocardial activity from baseline (2271 mmHg/s) at 0.001 mg/kg administered intravenously; assay type: functional, Canis lupus familiaris, Heart left ventricle; details: route intravenous; in short: as §1
Canis familiaris [6] = test: Cardiovascular activity in presence of beta-adrenoceptor blockade in dogs as percent change in forelimb vascular resistance from base line (4.71 mmHg/mL/min) at 0.01 mg/kg before nadolol administration
Canis familiaris [7] = species: Canis familiaris; test: Ratio of positive inotropic activity to peripheral Vasodilator activity in dogs; assay type: functional, Canis lupus familiaris
In short: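 Inotropic ED20 is the iv bolus dose giving a 20% rise in dP/dtmax in anesthetized dogs. Vasodilator ED20 is the bolus dose into the brachial cannula of a constant-flow perfused forelimb (pentobarbital 30 mg/kg iv then 3.0 mg/kg/h, heparinized) giving a 20% fall in perfusion pressure. Each ED20 was taken from its dose-response curve; the ratio is PI/PV.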

Canis familiaris [8] = species: Canis familiaris; test: 50% increase in myocardial contractility (dP/dT max) in dogs; assay type: functional, Canis lupus familiaris, Myocardium; in short: as §1
Canis familiaris [9] = test: Hemodynamic activity in anesthetized dog as percent change in heart rate from baseline (152 bpm) at 0.3 mg/kg administered intravenously; assay type: functional, Canis lupus familiaris; details: route intravenous; in short: as §1
Canis familiaris [10] = test: Hemodynamic activity in anesthetized dog as percent change in left ventricular myocardial activity from baseline (2271 mmHg/s) at 0.003 mg/kg administered intravenously; assay type: functional, Canis lupus familiaris, Heart left ventricle; details: route intravenous; in short: as §1
Canis familiaris [11] = test: Hemodynamic activity in anesthetized dog as percent change in blood pressure from baseline (123 mmHg) at 0.3 mg/kg administered intravenously; assay type: functional, Canis lupus familiaris; details: route intravenous; in short: as §1
Canis familiaris [12] = test: Hemodynamic activity in anesthetized dog as percent change from baseline (2271 mmHg/s) in left ventricular myocardial activity at 0.1 mg/kg administered intravenously; assay type: functional, Canis lupus familiaris, Heart left ventricle; details: route intravenous
Canis familiaris [13] = test: Hemodynamic activity in anesthetized dog as percent change in fore limb resistance from baseline (2.77 mmHg/mL/min) at 0.003 mg/kg administered intravenously; assay type: functional, Canis lupus familiaris; details: route intravenous; in short: as §1
Canis familiaris [14] = test: Hemodynamic activity in anesthetized dog as percent change in blood pressure from baseline (123 mmHg) at 0.03 mg/kg administered intravenously; assay type: functional, Canis lupus familiaris; details: route intravenous; in short: as §1
Canis familiaris [15] = test: Hemodynamic activity in anesthetized dog as percent change in blood pressure from baseline (123 mmHg) at 0.01 mg/kg administered intravenously; assay type: functional, Canis lupus familiaris; details: route intravenous; in short: as §1
[16] = Inhibition of phosphodiesterase 3 from guinea pig cardiac tissue at 1*10e-7-1*10e-4 M; set-up: species or system Cavia porcellus; in short: as §5
Canis familiaris [17] = test: Hemodynamic activity in anesthetized dog as percent change in heart rate from baseline (152 bpm) at 0.003 mg/kg administered intravenously; assay type: functional, Canis lupus familiaris; details: route intravenous; in short: as §1
Canis familiaris [18] = test: Percentage increase in left ventricular contractility in anesthetized dog; assay type: functional, Canis lupus familiaris, Heart left ventricle
Canis familiaris [19] = test: as §3; assay type: functional, Canis lupus familiaris; in short: as §4; remark: listed apart in the source
Canis familiaris [20] = test: Hemodynamic activity in anesthetized dog as percent change in fore limb resistance from baseline (2.77 mmHg/mL/min) at 0.3 mg/kg administered intravenously; assay type: functional, Canis lupus familiaris; details: route intravenous; in short: as §1
Homo sapiens [21] = species: Homo sapiens; test: In vitro inhibition of ADP stimulated platelet aggregation in human thrombocyte enriched plasma; assay type: functional
In short: (§6)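 Human platelet-rich plasma from aspirin/NSAID-free donors, adjusted to 250 000 platelets/μL with platelet-poor plasma. Drug in DMSO/saline (1% DMSO final) was added before ADP or collagen, with doses set by titration. Read-out was aggregation extent (ADP, curve height) or rate (collagen, major slope) as % of saline control.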

Canis familiaris [22] = test: Hemodynamic activity in anesthetized dog as percent change in left ventricular myocardial activity from baseline (2271 mmHg/s) at 0.01 mg/kg administered intravenously; assay type: functional, Canis lupus familiaris, Heart left ventricle; details: route intravenous; in short: as §1
Homo sapiens [23] = species: Homo sapiens; test: In vitro inhibition of collagen stimulated platelet aggregation in human whole blood; assay type: functional
In short: (§7)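 Human whole blood from aspirin/NSAID-free fasted donors, read by impedance aggregometry 5 min after adding ADP or collagen. Aggregation expressed as % of control (2-6 replicates), plotted against log drug concentration; IC50 obtained by extrapolation.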

Canis familiaris [24] = test: Hemodynamic activity in anesthetized dog as percent change in heart rate from baseline (152 bpm) at 0.03 mg/kg administered intravenously; assay type: functional, Canis lupus familiaris; details: route intravenous; in short: as §1
Canis familiaris [25] = test: Hemodynamic activity in anesthetized dog as percent change in heart rate from baseline (152 bpm) at 0.1 mg/kg administered intravenously; assay type: functional, Canis lupus familiaris; details: route intravenous; in short: as §1
Canis familiaris [26] = test: Hemodynamic activity in anesthetized dog as percent change in fore limb resistance from baseline (2.77 mmHg/mL/min) at 0.001 mg/kg administered intravenously; assay type: functional, Canis lupus familiaris; details: route intravenous; in short: as §1
Canis familiaris [27] = test: Cardiovascular activity in presence of beta-adrenoceptor blockade in dogs as percent change in blood pressure from base line (109/88 mmHg) at 0.01 mg/kg dose given 15 min after nadolol; -10/-13; assay type: functional, Canis lupus familiaris
Canis familiaris [28] = test: Hemodynamic activity in anesthetized dog as percent change in blood pressure from baseline (123 mmHg) at 0.1 mg/kg administered intravenously; assay type: functional, Canis lupus familiaris; details: route intravenous; in short: as §1
Canis familiaris [29] = test: Cardiovascular activity in presence of beta-adrenoceptor blockade in dogs as percent change in heart rate from base line (121 bpm) at 0.01 mg/kg; assay type: functional, Canis lupus familiaris
Homo sapiens [30] = species: Homo sapiens; test: In vitro inhibition of collagen stimulated platelet aggregation in human thrombocyte enriched plasma; assay type: functional; in short: as §6
Canis familiaris [31] = test: Weight of thrombus after 60 min of 10 ug/kg/min; assay type: functional, Canis lupus familiaris; in short: as §2
Homo sapiens [32] = species: Homo sapiens; test: In vitro inhibition of ADP stimulated platelet aggregation in human whole blood; assay type: functional; in short: as §7

## CC1CC(=O)NN=C1/C=C/c1ccc(-n2ccnc2)cc1.Cl (stereo not drawn)
Canis familiaris [1]
  Change: -2%
Canis familiaris [2]
  Change: 56%
Canis familiaris [3]
  Thrombus weight: 6.3 mg
Canis familiaris [4]
  Inhibition: 40%
Phosphodiesterase 3
  IC50: 77 nM
Canis familiaris [5]
  Change: 2%
Canis familiaris [6]
  Change: -19%
Canis familiaris [7]
  Ratio: 1.29
Canis familiaris [8]
  Dose: 8 µg/kg
Canis familiaris [9]
  Change: 33%
Canis familiaris [10]
  Change: 19%
Canis familiaris [11]
  Change: -40%
Canis familiaris [12]
  Change: 134%
Canis familiaris [13]
  Change: -15%
Canis familiaris [14]
  Change: -24%
Canis familiaris [15]
  Change: -13%
[16]
  IC50: 250 nM
Canis familiaris [17]
  Change: 5%
Canis familiaris [18]
  Increase: 77% and 103%
Canis familiaris [19]
  Inhibition: 65% and 44%
Canis familiaris [20]
  Change: -54%
Homo sapiens [21]
  IC50: 300 nM
Canis familiaris [22]
  Change: 65%
Homo sapiens [23]
  IC50: 1.5 nM
Canis familiaris [24]
  Change: 23%
Canis familiaris [25]
  Change: 28%
Canis familiaris [26]
  Change: 0.3%
Canis familiaris [27]
  Change: -10%
Canis familiaris [28]
  Change: -35%
Canis familiaris [29]
  Change: 6%
Homo sapiens [30]
  IC50: 30 nM
Canis familiaris [31]
  Thrombus weight: 10 mg
Homo sapiens [32]
  IC50: 90 nM
